SIRT5 block: blocks human SIRT5 desuccinylation of peptide; Q9NXA8; Purified SirT5, succinyl-peptide AMC, trypsin-coupled fluorescence; inhibition, % at 15 µM; hit rate 1.1% among 330,000; AID 652115; in the data active = inhibition above about 15%
Target sequence (Q9NXA8 whole entry, looked up): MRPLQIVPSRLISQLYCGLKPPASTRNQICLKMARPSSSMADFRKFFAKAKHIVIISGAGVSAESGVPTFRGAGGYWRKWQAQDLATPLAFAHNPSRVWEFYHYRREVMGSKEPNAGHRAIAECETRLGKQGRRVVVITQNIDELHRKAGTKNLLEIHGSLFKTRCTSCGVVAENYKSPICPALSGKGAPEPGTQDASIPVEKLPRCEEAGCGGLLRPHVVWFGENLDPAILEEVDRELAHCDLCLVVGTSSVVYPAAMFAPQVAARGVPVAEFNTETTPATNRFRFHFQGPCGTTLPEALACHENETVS
S100A4 MyoIIA: blocks human S100A4 binding to myosin IIA peptide; hit rate 0.14% among 360,000; P26447; inhibition, % at 10.7 µM; S100A4/TAMRA-MyoIIA peptide fluorescence polarization;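 active = mean inhibition of at least 70% across replicates, with every replicate also reaching that level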
Target sequence (P26447 whole entry, looked up): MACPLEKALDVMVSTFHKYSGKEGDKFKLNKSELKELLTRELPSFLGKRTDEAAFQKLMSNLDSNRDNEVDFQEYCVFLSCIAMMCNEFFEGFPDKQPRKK
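Test system: S100A4 monomer protein; Medium: HEPES pH 7.2 with CaCl2, KCl, NaCl, DTT, Triton; Probe or stimulus: TAMRA-labelled myosin IIA heavy-chain peptide probe, 5 nM; Doses: one dose per compound; Times: polarization read 5 min after assay mix addition, stable 5–60 min; Benchmarks: neutral control DMSO, positive control TFP.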
F508del corr: CFTR F508del correction in bronchial cells | AID 720511 | activity (quench increase), % at 7.58 µM | CFBE cells, YFP halide quenching; stimulated with forskolin plus potentiator P3; % fluorescence drop versus neutral controls | hit rate 0.36% among 350,000;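 active = mean added fluorescence quench of at least 8% versus neutral control, with both replicates also reaching 8%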;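 also: cells transiently co-express mutant CFTR-F508del with the halide-sensitive YFP; corrector assay measuring rescue of mutant channel to the surface after 24 h compound exposure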
Ecoli rRNA inh: selective bacterial rRNA inhibition in E. coli. E. coli WT GFP vs humanized-ribosome RFP mutants, fluorescence, 24 h; stronger effect = lower value; DMSO median 0, no signal -100. GFP signal change (wild-type ribosome), % (no concentration beside the values). hit rate 1.6% among 350,000;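 active = significant combined selectivity score with lowered wild-type GFP, culture density cut under 30%, mutant RFP and density less affected; inactive = any of these conditions unmet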
ERAP1 HTS inh: blocks human ERAP1 aminopeptidase activity; hit rate 0.15% among 340,000; Q9NZ08; inhibition, % at 10.7 µM; recombinant ERAP1, Leu-AMC fluorescence, 60 min;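 active = mean replicate inhibition of at least 30%, or all replicates individually reaching that 30% level; inactive = mean below 30% and not every replicate reaching it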;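 also: 0% = neutral control wells and 100% = L-leucinethiol positive control wells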
The depositor's hits bear a star; · = no result given; ! = a repeat was not active. Sampled rows, rich in hits. Any-hit rate of the full collection: about 3.1%.

SMILES	SIRT5 block	S100A4 MyoIIA	F508del corr	Ecoli rRNA inh	ERAP1 HTS inh
CO[C@H]1CN(C)C(=O)c2ccc(NS(=O)(=O)c3ccc(Cl)cc3)cc2OC[C@H](C)NC[C@@H]1C	-2.2	-18.8	2.7	2.8	2.3
C[C@H](O)C#Cc1cnc2c(c1)C(=O)N([C@H](C)CO)C[C@@H](C)[C@H](CN(C)C(=O)Cc1ccncc1)O2	-4.1	11.3	3.0	2.9	·
CO[C@H]1CN(C)C(=O)c2ccc(NC(=O)c3ccc4c(c3)OCO4)cc2OC[C@@H](C)N(CC2CC2)C[C@H]1C	·	1.2	-1.7	-0.2	-2.4
O=C(C[C@H]1C[C@H]2c3cc(NC(=O)NC4CCCCC4)ccc3O[C@H]2[C@@H](CO)O1)NCc1cccnc1	1.8	-4.5	-7.0	0.7	1.3
Cc1ccc(S(=O)(=O)Nc2ccc3c(c2)C(=O)N([C@H](C)CO)C[C@@H](C)[C@H](CN(C)S(=O)(=O)c2ccc(F)cc2)OCCCC[C@H](C)O3)cc1	9.7	-18.8	-0.1	1.2	0.0
CC(C)(C)OC(=O)NCCC(=O)N/N=C/c1cccc2cccnc12	1.3	31.8	2.0	-16.3*	-6.6
C[C@@H]1CN([C@@H](C)CO)C(=O)c2cc(NC(=O)c3ccncc3)ccc2O[C@@H](C)CCCCO[C@H]1CN(C)Cc1ccc(C(=O)O)cc1	0.7	1.8	-0.4	1.2	2.9
O=C(Cc1ccccn1)N[C@@H]1CC[C@@H](CCNS(=O)(=O)c2cccc(F)c2)O[C@H]1CO	4.2	131.7*	-2.3	3.9	-4.2
O=C(Nc1ccc2c(c1)[C@@H]1C[C@@H](CC(=O)N3CCc4ccccc4C3)O[C@H](CO)[C@@H]1O2)C1CCC1	1.3	-3.4	-2.7	-1.1	0.9
O=C(Nc1ccc(CSc2ccccc2)cc1)c1ccccc1	15.3*	-4.5	·	25.6	9.7
O=C(C[C@@H]1CC[C@H](NC(=O)Nc2ccccc2)[C@@H](CO)O1)NCc1cccc(F)c1	-9.6	3.8	2.3	1.6	-2.0
C[C@@H]1CCCCO[C@H](CN(C)CC2CC2)[C@H](C)CN([C@@H](C)CO)C(=O)c2cc(NS(=O)(=O)c3cn(C)cn3)ccc2O1	-2.1	6.8	-1.0	3.2	1.2
COc1cccc(NC(=O)N2CCN(c3nnnn3-c3ccccc3)CC2)c1	3.6	1.8	-0.4	-1.3	-0.8
CN(C)CCCNS(=O)(=O)c1ccc(NC2CCCCCC2)c([N+](=O)[O-])c1	28.7*	-2.4	-1.1	-4.4	4.7
O=C(C[C@H]1C=C[C@H](NC(=O)CC2CC2)[C@H](CO)O1)NCc1ccccc1	-1.9	0.7	-0.9	1.0	-2.0
Cc1cccc(OCCC(=O)N(C)CC(=O)Nc2cccc3ccccc23)c1	-2.9	-5.1	·	-19.9*	0.5
C[C@@H]1CCCCO[C@H](CN(C)Cc2ccc(Cl)c(Cl)c2)[C@@H](C)CN([C@@H](C)CO)C(=O)c2cc(NS(=O)(=O)c3ccc(Cl)cc3)ccc2O1	0.8	15.8	11.5*	-0.8	-3.2
Cc1ccc2c(c1)-c1c(ssc1=S)C(C)(C)N2C(=O)CSC1=NCCS1	-4.9	-6.2	2.3	-26.1*	2.1
COc1cccc(S(=O)(=O)N(C)C[C@H]2Oc3cc(C4=CCCCC4)ccc3S(=O)(=O)N([C@H](C)CO)C[C@H]2C)c1	·	·	-2.6	0.9	·
C/C=C/c1ccc2c(c1)O[C@@H](CN(C)C(=O)Nc1cc(F)ccc1F)[C@H](C)CN([C@H](C)CO)S2(=O)=O	3.6	-11.4	1.6	-6.3	2.1
COC(=O)CC1C(=O)NCCN1C(=S)NC(=O)C(c1ccccc1)c1ccccc1 (stereo not given)	-4.8	-7.3	·	-25.9*	1.1
Cc1cccc(N2CCN(C(=O)COc3ccc4c(C)cc(=O)oc4c3C)CC2)c1C	19.2*	-2.2	0.7	-2.5	-6.0
Oc1ccc(/C=N/Nc2nc(-c3ccc(Cl)cc3)cc(C(F)(F)F)n2)cc1	-1.9	2.8	·	-23.1*	5.3
O=C(COc1ccccc1-c1ccccc1)N/N=C/c1cccnc1	-3.1	2.9	4.6	-34.5	1.2
COc1ccc(C(=O)NCC(=O)OCc2ccccc2F)cc1	31.8*	-7.5	-0.5	5.1	0.0
SMILES	SIRT5 block	S100A4 MyoIIA	F508del corr	Ecoli rRNA inh	ERAP1 HTS inh
COc1ccc(NC(=O)C(=O)NCC2CCCN2S(=O)(=O)c2cccs2)cc1 (stereo not given)	-2.7	42.7	16.6*	8.3	1.9
O=C1CN(S(=O)(=O)c2ccc(Cl)cc2)c2ccccc2N1	-0.6	-6.5	2.5	-22.0*	0.7
Cc1noc(C)c1NC(=O)Nc1cccc2c1O[C@H](CN(C)Cc1ccc3c(c1)OCO3)[C@@H](C)CN([C@@H](C)CO)C2=O	1.6	11.2	1.0	-0.4	-1.1
COc1ccc(C(=O)NC(=S)NNC(=O)c2c(-c3ccccc3)noc2C)cc1OC	0.9	-2.2	0.6	-40.2	0.7
Cn1c(=O)c(N)c2c3c(c(Br)ccc31)C(=O)c1ccccc1-2	-2.5	-5.3	11.4*	68.6	-0.8
CC1CC(OCC(O)C[N+]2(C)CCOCC2)CC(C)(C)C1 (stereo not given)	-2.0	14.7	0.4	11.7	108.7*
COc1ccccc1C(=O)N/C(=C\c1ccccc1)C(=O)NC(Cc1ccccc1)C(=O)O (stereo not given)	69.9*	-3.3	2.2	-1.8	0.4
Cc1ccccc1CSCc1nc(N)nc(Nc2ccccc2C)n1	2.4	-2.0	-1.5	5.9	13.9
COc1cc(C(=O)Nc2nnc(S(=O)(=O)N3CCCCCC3)s2)cc(OC)c1OC	2.0	2.6	-0.5	-30.6*	0.4
Cc1ccc(-c2ccc(CN3C(C)C(=O)N(Cc4cn(Cc5ccco5)nn4)CCS3(=O)=O)cc2)c(C)c1 (stereo not given)	27.3*	-7.5	0.4	-5.1	8.1
O=C(/C=C/c1ccc(Cl)cc1)NC(=S)Nc1ccccc1C(=O)O	2.1	3.8	-4.3	-18.1*	-5.9
C[C@H]1CN([C@@H](C)CO)C(=O)c2cccc(NS(C)(=O)=O)c2O[C@H]1CN(C)C(=O)Nc1ccccc1	-5.9	-5.7	0.7	5.0	-1.2
C=CCCN(CC#C[C@H]1Oc2ccccc2S(=O)(=O)N2CCC[C@@H]12)S(=O)(=O)c1ccc(C)cc1	-4.2	34.9	1.4	·	2.8
Cc1ccc(S(=O)(=O)Nc2ccc3c(c2)CC(=O)N([C@H](C)CO)C[C@H](C)[C@@H](CN(C)S(=O)(=O)c2c(C)noc2C)O3)cc1	15.8*	-2.1	1.8	-1.4	-0.6
Cc1cc(NC(=O)c2ccc([N+](=O)[O-])o2)ccc1NC(=O)c1ccco1	4.3	-7.6	·	·	1.9
COc1cccc(S(=O)(=O)N(C)C[C@@H]2Oc3cc(C4=CCCCC4)ccc3S(=O)(=O)N([C@@H](C)CO)C[C@@H]2C)c1	21.4*	2.0	-3.9	0.4	·
COc1cccc(C(=O)Nc2nnc(S(=O)(=O)N3CCCC3)s2)c1	0.3	2.9	-1.0	1.0	1.2
C[C@H](CO)N1C[C@H](C)[C@@H](CN(C)C)Oc2ccc(NC(=O)CCN3CCOCC3)cc2C1=O	1.8	0.3	0.4	4.2	-0.4
C[C@H]1CN([C@@H](C)CO)C(=O)c2cccc(NS(=O)(=O)c3cn(C)cn3)c2O[C@@H]1CN(C)CC1CC1	-3.0	4.2	-0.4	6.1	0.9
Cc1ccc(S(=O)(=O)N(C)C[C@@H]2Oc3c(NC(=O)Nc4ccc5c(c4)OCO5)cccc3C(=O)N([C@H](C)CO)C[C@@H]2C)cc1	15.1*	4.2	-3.4	-5.0	-5.6
CC1CCCC(NC(=O)C2N(CCCN3CCCC3)C(=O)C3C(C(=O)Nc4ccc(Cl)cc4)C4C=CC32O4)C1C (stereo not given)	0.9	-1.7	-0.5	1.3	-3.2

Screens: PubChem BioAssay, Broad Institute
